The values that follow come from ChEMBL document CHEMBL1152607, “Tetraiodobenzimidazoles are potent inhibitors of protein kinase CK2” (Bioorg Med Chem, 2009).

Broadly, the Ki is the dissociation constant of the complex between target and ligand, obtained from inhibition or displacement. A high value points to weaker binding.

Each structure is given as a SMILES string. Activity calls are given as the source filed them. No cut-off for these calls is given here.

Target in the first experiment: not listed separately
The experiment can be described thus: Inhibition of rat liver Casein kinase 2. The gist of the method:
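Ki from Lineweaver–Burk plots: peptide fixed, ATP increasing, with or without several inhibitor concentrations. Alternatively derived from IC50 via the Cheng–Prusoff relationship.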
Take `Brc1nc2c(I)c(I)c(I)c(I)c2[nH]1`: the affinity corresponds to a Ki of 0.09 µM. The same measure, in the same setting: with `NNC(=O)Cn1cnc2c(Br)c(Br)c(Br)c(Br)c21` the figure was 1.51 µM; with `O=C(O)Cn1cnc2c(I)c(I)c(I)c(I)c21`, 0.14 µM. `CCc1nc2c(I)c(I)c(I)c(I)c2[nH]1` showed a Ki of 0.019 µM.

For `Clc1c(Cl)c(I)c2[nH]cnc2c1I`, the affinity corresponds to a Ki of 0.46 µM. Regarding `FC(F)(F)C(F)(F)c1nc2c(Br)c(Br)c(Br)c(Br)c2[nH]1`, the inhibitory constant (Ki) came to 0.2 µM.

As for `FC(F)(F)c1nc2c(I)c(I)c(I)c(I)c2[nH]1`, the affinity corresponds to a Ki of 0.12 µM. In the case of `Ic1c(I)c(I)c2[nH]cnc2c1I`, the affinity corresponds to a Ki of 0.023 µM.

Compound `Cc1nc2c(I)c(I)c(I)c(I)c2[nH]1` yielded a Ki of 0.024 µM. In turn, `OCCNc1nc2c(I)c(I)c(I)c(I)c2[nH]1` registered a Ki of 0.027 µM. As to `Cc1nc2c(I)c(Cl)c(Cl)c(I)c2[nH]1`, the affinity, expressed as Ki, was 0.33 µM. Take `CNC(=O)Cn1cnc2c(Br)c(Br)c(Br)c(Br)c21`: the affinity corresponds to a Ki of 1.91 µM. Still for that read-out and setting: the figure for `O=C(O)Cn1cnc2c(Br)c(Br)c(Br)c(Br)c21` is 1.34 µM. `S=c1[nH]c2c(Br)c(Br)c(Br)c(Br)c2[nH]1`: the inhibitory constant (Ki) was 0.2 µM. Turning to `CNC(=O)Cn1cnc2c(I)c(I)c(I)c(I)c21`, the inhibition constant (Ki) came to 0.18 µM. Regarding `NC(=O)Cn1cnc2c(I)c(I)c(I)c(I)c21`, the Ki amounted to 0.13 µM. Same read-out and setting: with `Clc1nc2c(Br)c(Br)c(Br)c(Br)c2[nH]1` the figure was 0.25 µM; with `Brc1c(I)c(Br)c2nc[nH]c2c1I`, 0.075 µM. As for `NC(=O)Cn1cnc2c(Br)c(Br)c(Br)c(Br)c21`, the inhibitory constant (Ki) is 1.45 µM. Same read-out and setting: the figure for `S=c1[nH]c2c(I)c(I)c(I)c(I)c2[nH]1` is 0.05 µM; for `FC(F)(F)C(F)(F)c1nc2c(I)c(I)c(I)c(I)c2[nH]1` it is 0.07 µM; for `O=C(O)CSc1nc2c(I)c(I)c(I)c(I)c2[nH]1` it is 0.054 µM. Compound `O=c1[nH]c2c(I)c(I)c(I)c(I)c2[nH]1` yielded an inhibition constant Ki of 0.05 µM. On to `Clc1nc2c(I)c(I)c(I)c(I)c2[nH]1`, for which the Ki was determined as 0.12 µM. `OCCNc1nc2c(Br)c(Br)c(Br)c(Br)c2[nH]1` had a Ki of 0.14 µM. Turning to `Brc1nc2c(Br)c(Br)c(Br)c(Br)c2[nH]1`, the affinity corresponds to a Ki of 0.37 µM. Same read-out and setting: with `NNC(=O)Cn1cnc2c(I)c(I)c(I)c(I)c21` the figure was 0.16 µM; with `Clc1c(I)c(Cl)c2nc[nH]c2c1I`, 0.59 µM; with `O=c1[nH]c2c(Br)c(Br)c(Br)c(Br)c2[nH]1`, 0.18 µM.

Consider `Brc1c(I)c(I)c2[nH]cnc2c1I`, for which affinity was put at a Ki of 0.1 µM. Same read-out and setting: with `O=C(O)CSc1nc2c(Br)c(Br)c(Br)c(Br)c2[nH]1` the figure was 0.12 µM.

`FC(F)(F)c1nc2c(Br)c(Br)c(Br)c(Br)c2[nH]1` came in with an inhibition constant (Ki) of 0.37 µM. Compound `Clc1c(I)c(I)c2[nH]cnc2c1I` showed an inhibition constant Ki of 0.16 µM. On the same count and under the same terms, with `Brc1c(Br)c(Br)c2[nH]cnc2c1Br` the figure was 0.3 µM.

For the next experiment, the species on record is Rattus norvegicus. The experiment can be described thus: (§1) Noncompetitive inhibition of rat liver Casein kinase 2 using 80 uM ATP and increasing phosphoacceptor substrate by Lineweaver-Burke plot.
Consider `Ic1c(I)c(I)c2[nH]cnc2c1I`, for which the outcome was Active.

Target in a further experiment: not listed separately
The experiment is described as §1.
Consider `Clc1c(Cl)c(Cl)c2[nH]cnc2c1Cl`, for which the inhibition constant (Ki) stood at 21 µM.
